This passage reports IC50 and Ki results from ChEMBL document CHEMBL1124977, “Synthesis of acyclic and dehydroaspartic acid analogues of Ac-Asp-Glu-OH and their inhibition of rat brain N-acetylated alpha-linked acidic dipeptidase (NAALA dipeptidase)” (J Med Chem, 1990).

Residues, ends and D or L forms follow the SMILES beside them.

In assay [1] the target is T1, Glutamate carboxypeptidase 2 (Rattus norvegicus, UniProt P70627). Put plainly: Concentration required for 50%inhibition of Ac-Asp-[3,4-3H]-Glu-OH hydrolysis against rat forebrain N-acetylated-alpha-linked acidic dipeptidase. In outline: (§1)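 Enzyme source: "buffy coat" synaptic membranes from Sprague-Dawley rat (45–90 days) forebrain, washed in 0.1 M Hepes pH 7.4 and stored frozen. Inhibitor was tested at about 2- and 4-fold above and below the estimated IC50. Mean of three experiments ± SEM.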

Assay [2] deals with T1, Glutamate carboxypeptidase 2. The assay is described as follows: Tested for Ac-Asp-[3,4-3H]-Glu-OH hydrolysis inhibitory activity against rat forebrain N-acetylated-alpha-linked acidic dipeptidase. The method in brief: (§2)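 Ki used the same rat forebrain membrane assay (Hepes pH 7.4, NaCl, CoCl₂, radiometric ³H-Glu read-out). Substrate was 0.25, 0.5, 1.0, 2.0 and 5.0 μM. Inhibitor was tested at 0, IC50, and 2- and 4-fold above and below IC50. Lineweaver–Burk slopes were replotted against [inhibitor]. Ki equals the slope at 0 μM inhibitor divided by the replot slope. Ki was determined only when IC50 <100 μM.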

The target is the same in assay [3]. Put plainly: Concentration required for 50%inhibition of Ac-Asp-[3,4-3H]-Glu-OH hydrolysis against rat forebrain N-Acetylated alpha-linked Dipeptidase (NAALA Dipeptidase). The method in brief:
as §1

For assay [4] the target is unchanged. The assay is described as follows: Tested for Ac-Asp-[3,4-3H]-Glu-OH hydrolysis inhibitory activity against rat forebrain N-Acetylated alpha-linked Dipeptidase (NAALA Dipeptidase). In outline: as §2

T1 sequence (P70627 whole entry): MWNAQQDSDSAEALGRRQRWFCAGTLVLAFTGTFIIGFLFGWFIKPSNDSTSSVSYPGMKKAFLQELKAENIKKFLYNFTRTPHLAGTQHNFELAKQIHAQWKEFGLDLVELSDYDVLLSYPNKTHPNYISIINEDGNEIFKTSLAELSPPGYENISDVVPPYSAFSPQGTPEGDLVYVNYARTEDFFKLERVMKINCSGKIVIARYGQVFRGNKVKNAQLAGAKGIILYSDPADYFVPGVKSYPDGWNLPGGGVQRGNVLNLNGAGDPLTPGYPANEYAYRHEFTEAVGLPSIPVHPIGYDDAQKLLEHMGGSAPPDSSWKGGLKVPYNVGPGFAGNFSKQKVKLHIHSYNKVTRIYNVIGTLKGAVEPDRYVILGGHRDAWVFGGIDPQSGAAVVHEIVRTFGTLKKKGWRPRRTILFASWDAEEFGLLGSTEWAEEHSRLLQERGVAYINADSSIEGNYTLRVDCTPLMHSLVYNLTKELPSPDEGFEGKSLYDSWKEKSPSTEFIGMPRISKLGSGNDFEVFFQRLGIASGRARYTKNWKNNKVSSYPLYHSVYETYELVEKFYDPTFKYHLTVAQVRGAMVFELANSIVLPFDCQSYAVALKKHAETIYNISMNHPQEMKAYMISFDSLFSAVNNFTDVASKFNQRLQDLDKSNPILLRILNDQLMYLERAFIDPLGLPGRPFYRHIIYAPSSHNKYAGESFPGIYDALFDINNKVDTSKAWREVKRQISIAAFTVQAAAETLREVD

Regarding `O=C(O)CCC(=O)N[C@@H](CCC(=O)O)C(=O)O`, in assay [1], the IC50 (as a rule, the midpoint of a concentration-inhibition curve) came to 2.5 µM. In addition, in assay [2], the Ki – broadly, a measure of affinity in units of concentration, obtained from inhibition or displacement – was 0.9 µM.

Take `O=C(O)/C=C\C(=O)N[C@@H](CCC(=O)O)C(=O)O`: the IC50 in assay [1] came to 83 µM. Also, in assay [2], the affinity, expressed as Ki, was 41 µM.

With `CC(=O)N[C@@H](CC(=O)O)CC(=O)N[C@@H](CCC(=O)O)C(=O)O`, in assay [1], the IC50 stood at 8 µM. This compound also had a Ki in assay [2] of 3.2 µM.

For `O=C(O)/C=C/C(=O)N[C@@H](CCC(=O)O)C(=O)O`, in assay [1], the IC50 came to 0.8 µM. The compound also came in with an inhibitory constant (Ki) in assay [2] of 0.4 µM.

Compound `CC(=O)N[C@@H](CC(=O)O)C(=O)N[C@@H](CCC(=O)O)CC(=O)O` displayed an IC50 in assay [1] of 200 µM.

With `CC(=O)N[C@H](CC(=O)O)C(=O)N[C@@H](CCC(=O)O)C(=O)O`, 15 µM corresponded to half-maximal inhibition in assay [3] (IC50). Besides, the affinity in assay [2] corresponds to a Ki of 8.5 µM.

On to `CC(=O)N[C@@H](CC(=O)O)C(=O)N[C@@H](CC(=O)O)C(=O)O` (Ac-Asp-Asp-OH), for which, in assay [1], the IC50 worked out at 250 µM.

Compound `CC(=O)N[C@@H](CCC(=O)O)C(=O)N[C@@H](CC(=O)O)C(=O)O` (Ac-Glu-Asp-OH) returned an IC50 in assay [1] of 193 µM.

`CC(=O)N[C@@H](CCC(=O)O)C(=O)N[C@@H](CCC(=O)O)C(=O)O` (Ac-Glu-Glu-OH): the IC50 in assay [3] was determined as 9 µM. In assay [4], the inhibition constant (Ki) was determined as 3.5 µM.
